Measurements of several laboratories.
Compare with care: the assays were run in different laboratories.
Target: Fibroblast growth factor receptor 4 (FGFR4, Homo sapiens, UniProt P22455)

| SMILES | test | setting | measurement | result |
| --- | --- | --- | --- | --- |
| N#CC1(c2ccccn2)CCN(Cc2cc(C(=O)O)c(=O)n3ccccc23)CC1 | cell-free assay, competition with immobilised ligand | 1 µM | remaining binding | 100% |
| Cc1nn(C)cc1-c1nc2c(N3CCN(Cc4ccc(Cl)cc4)CC3)c(Cl)cnc2[nH]1 | binding, competition with immobilised ligand | 1 µM | remaining binding | 68% |
| COc1ncccc1-c1cnn2ccc(N3CCN(C(=O)OC(C)C)CC3)nc12 | binding, competition with immobilised ligand | 1 µM | remaining binding | 60% |
| C#Cc1n[nH]c2c(-c3cn([C@@H](C)c4ccccn4)c(=O)[nH]c3=O)cc(F)cc12 | enzyme activity, inhibitor | 0.1 µM | inhibition | 7.2% |
| O=c1[nH]c2ccccc2n1C1CCN(Cc2ccc(-c3[nH]c4cc5ncnc5cc4nc3-c3ccccc3)cc2)CC1 | cell-free assay | 0.5 µM | remaining signal | 97.2% |
| COCc1c(-c2cc3cc(C)cc(OC)c3s2)c2c(N)ncnn2c1CN1CCNC(=O)C1 | cell-free assay, competition with immobilised ligand | 1 µM | inhibition | 99.9% |
| COc1cc(Nc2ncc(F)c(Nc3ccc4c(n3)NC(=O)C(C)(C)O4)n2)cc(OC)c1OC | binding, competition with immobilised ligand | 10 µM | inhibition | 97% |
| Cn1cc(-c2cccc(N3CCc4c(sc5c4CC(C)(C)C5)C3=O)c2CO)cc(Nc2ccncn2)c1=O | enzyme activity, inhibitor | 1 µM | inhibition | -2% |
| Cn1cncc1[C@](O)(COc1ccc(C#N)cc1-c1ccc(OC(F)(F)F)cc1)c1ccc(C#N)cc1 | cell-free assay, competition with immobilised ligand | 1 µM | remaining binding | 100% |
| Cn1cc(-c2cc(F)cc(N3CCn4c(cc5c4CCCC5)C3=O)c2CO)cc(Nc2ccc(N3CCN(C4COC4)CC3)cn2)c1=O | enzyme activity, inhibitor | 0.1 µM | inhibition | 2% |
| C#Cc1n[nH]c2c(-c3cn([C@@H](C)c4ccccc4)c(=O)[nH]c3=O)cc(F)cc12 | enzyme activity, inhibitor | 0.1 µM | inhibition | 0% |
| CC(C)(C)c1cc(C=C(C#N)C#N)cc(Br)c1O | enzyme activity, inhibitor | 0.5 µM | remaining activity | 98% |
| Nc1ncc(-c2nc(N3CCOCC3)nc(N3CCOCC3)n2)c(C(F)F)n1 | cell-free assay, competition with immobilised ligand | 10 µM | remaining binding | 100% |
